Bioassay records (PubChem BioAssay)
The list is not random: actives were taken first. Their share in the collection is about 1.8%.
iPSC survival up – increases survival of single human iPS cells; 360,000 compounds, 0.044% hits; survival enhancement, % at 20 µM; hiPSC single-cell survival, ATPlite luminescence; 100% = ROCK inhibitor wells, 0% = DMSO; AID 602274; in the data active means survival enhancement above about 18%;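 further: cells exposed to compounds for 16 hours before the ATP read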
Jurkat NFkB inh – inhibitors of the PMA/ionomycin-induced NF-kB reporter in Jurkat cells; PMA/ionomycin-induced NF-kB luciferase reporter, luminescence; inhibition, % at 4 µM; 330,000 compounds, 0.53% hits; AID 435003; in the data active means inhibition above about 50%
Gli-Sufu block – Gli-Sufu pathway antagonism; Sufu-KO-LIGHT fibroblasts, Gli luciferase reporter luminescence; inhibition, % at 5 µM; 340,000 compounds, 0.74% hits;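 active means inhibition above about 55%, limit read from the data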
697 NFkB inh – inhibitors of the PMA/ionomycin-induced NF-kB reporter in 697 B cells; 697 B-cell NF-kB luciferase reporter, 16 h; inhibition, % at 4 µM; 330,000 compounds, 0.33% hits; in the data active means inhibition above about 35%
H9c2 TAG inh – reduces triacylglycerol accumulation in H9c2 cells; Nile Red lipid (TAG) fluorescence; cells loaded with 200 µM oleic acid; 230,000 compounds, 0.66% hits; inhibition, % at 12.5 µM; AID 651582;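 active means pattern-corrected inhibition of lipid staining of at least 50% with the nuclear-stain viability signal not falling by more than 50%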
Lipid droplet – hepatic lipid droplet formation modulation; 240,000 compounds, 0.4% hits; inhibition, % at 6.5 µM; AML12 mouse hepatocytes, oleate lipid droplets, BODIPY imaging; AID 1656;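 active means lipid droplet intensity inhibited by at least 50%, with more than 500 cells counted; inconclusive means wells with under 300 cells, treated as cytotoxic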
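Assay system: AML12 mouse liver cells | Compound dosing: One dose, 6.5 µM compound | Read-out basis: Droplet intensity reduction, % inhibition | Measured by: Fluorescence imaging, 20x objective, two fields per well | Schedule: Overnight treatment with compound plus oleate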
Jurkat NFkB conf – inhibitors of the PMA/ionomycin-induced NF-kB reporter in Jurkat cells, retest; inhibition, % at 4 µM; AID 435020; shares compounds with Jurkat NFkB inh; 2,700 compounds, 27% hits; Jurkat NF-kB luciferase, 16 h;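 active means inhibition reaching about 45% at 4 µM in either replicate, limit read from the data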
697 NFkB conf – inhibitors of the PMA/ionomycin-induced NF-kB reporter in 697 B cells, retest. 697 B-cell NF-kB luciferase, 16 h. inhibition, % at 4 µM. shares compounds with 697 NFkB inh. AID 449746. 2,000 compounds, 35% hits; in the data active means inhibition mostly above about 28%, no sharp cut-off; inactive means mostly below about 22%
Gli-Sufu confirm – Gli-SUFU antagonism confirmation, single concentration. shares compounds with Gli-Sufu block. Sufu-KO-LIGHT cells, Gli luciferase reporter, luminescence. inhibition, % at 5 µM. 2,500 compounds, 40% hits. AID 602428;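 active means mean inhibition at 5 µM reaching about 45%, limit read from the data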
Gli cytotox – counter-screen for Gli-SUFU antagonists: cytotoxicity; 2,500 compounds, 32% hits; shares compounds with Gli-Sufu block; Sufu-KO-LIGHT cells cytotoxicity, ATP luminescence; cytotoxicity, % at 5 µM;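 active means mean cytotoxicity at 5 µM above about 25%, limit read from the data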;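 further: cells exposed to compound overnight for roughly 16 to 18 hours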
Wnt3a cs – counter-screen for Gli-SUFU antagonists: Wnt3a reporter inhibition; 2,500 compounds, 20% hits; shares compounds with Gli-Sufu block; Wnt-LIGHT cells, Wnt3a-driven luciferase reporter, luminescence; inhibition, % at 6.25 µM;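 active means mean inhibition above about 25%, limit read from the data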
TAG conf – triacylglycerol accumulation inhibition, confirmation | shares compounds with H9c2 TAG inh | H9c2 lipid accumulation, Nile Red fluorescence; cells loaded with 200 µM oleic acid | inhibition, % at 12.5 µM | 990 compounds, 71% hits | AID 651629;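 active means mean inhibition across replicates of 40% or more; inactive means mean inhibition below 40%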
Large screens that a line does not name were inactive (follow-up assays come after a bar, where shown).

C=C1C(O)[C@@H]2O[C@]3(CC[C@H](/C=C/C(C)[C@@H]4CC(C)=CC5(O[C@H](C[C@@](C)(O)C(=O)O)CCC5O)O4)O3)CC[C@H]2O[C@@H]1C(O)CC(C)[C@H]1OC2(CCCCO2)CCC1C (stereo partly specified)	Jurkat NFkB inh 101.0, Gli-Sufu block 93.0, 697 NFkB inh 100.3 (no result: iPSC survival up, H9c2 TAG inh, Lipid droplet) | Jurkat NFkB conf 99.0 | 697 NFkB conf 79.2
Nc1ccccc1C(=O)OCCOc1ccccc1	none | Jurkat NFkB conf inactive | 697 NFkB conf inactive
C[C@]12C[C@H](O)[C@@H](O)CC1=CCC1C2CC[C@@]2(C)C1CC[C@@H]2O (stereo partly specified)	none (no result: Lipid droplet)
CCOc1ccc(-c2c(C)n(-c3ccc(OCC)cc3)c3[n+]2CCCCC3)cc1	Jurkat NFkB inh 100.3, Gli-Sufu block 88.2, 697 NFkB inh 48.1 | Jurkat NFkB conf 78.8 | 697 NFkB conf 59.5
COC1=CC(=O)[C@]2(C=C1OC)OC[C@@H]1Oc3c(ccc4c3C=CC(C)(C)O4)C(=O)[C@@H]12	Jurkat NFkB inh 52.4, Gli-Sufu block 84.6, 697 NFkB inh 77.5 (no result: iPSC survival up, H9c2 TAG inh, Lipid droplet) | Jurkat NFkB conf 74.2 | 697 NFkB conf 87.0
COc1ccc(C[C@H]2NC[C@H](O)[C@H]2OC(C)=O)cc1	Jurkat NFkB inh 99.6, Gli-Sufu block 86.6, 697 NFkB inh 100.4 (no result: Lipid droplet) | Jurkat NFkB conf 99.3 | 697 NFkB conf 94.1 | Gli-Sufu confirm 91.8 | Gli cytotox 75.0 | Wnt3a cs 103.5
COc1ccccc1-n1c(/C=C/c2ccc(O)cc2)nc2ccccc2c1=O	none (no result: Lipid droplet) | Jurkat NFkB conf inactive
O=c1c2ccccc2nc(/C=C/c2ccc(O)cc2)n1-c1ccccc1O	none
CC(C)(C)c1cc(C=C(C#N)C#N)cc(C(C)(C)C)c1O	Jurkat NFkB inh 55.5, Gli-Sufu block 87.8 (no result: Lipid droplet) | Jurkat NFkB conf 72.8 | 697 NFkB conf inactive
C=CC[C@@H](CC/C=C/C=C/CC/C=C\[C@@H]1CSC([C@@H]2C[C@@H]2C)=N1)OC	Jurkat NFkB inh 74.5 (no result: Lipid droplet) | Jurkat NFkB conf 52.2 | 697 NFkB conf inactive
CCOc1ccc(-n2c(-c3ccoc3)nc3ccccc3c2=O)cc1	none (no result: H9c2 TAG inh)
C[C@]12CCC3C(CCC4=CC(O)CC[C@@]43/C=N/O)C1(O)CCC2C1=CC(=O)OC1 (stereo partly specified)	Jurkat NFkB inh 95.3 (no result: H9c2 TAG inh) | Jurkat NFkB conf 79.2
C[C@]12CCC3C(CC[C@H]4C[C@@H](O)CC[C@]34C)C1C[C@@H](O)[C@@H]2O (stereo partly specified)	none (no result: Jurkat NFkB inh, 697 NFkB inh, Lipid droplet)
CC1=CC(=C2C(=O)NC(=S)NC2=O)C=C(C(F)(F)F)N1Cc1ccccc1	Jurkat NFkB inh 69.8, H9c2 TAG inh 53.9, Lipid droplet inconclusive | Jurkat NFkB conf inactive | TAG conf inactive
COc1ccc2c3c1OC1C(=O)CC[C@@]4(O)[C@@H](C2)N(C)CC[C@]314 (stereo partly specified)	none (no result: H9c2 TAG inh, Lipid droplet)
CC12CCC3C(CCC4(O)CC(O)CCC34C=O)C1(O)CCC2C1=CC(=O)OC1 (stereo unspecified)	none (no result: Jurkat NFkB inh, 697 NFkB inh, Lipid droplet)
CCCCN=C[C@]12CCC(O)CC1(O)CCC1[C@@H]2CC[C@]2(C)[C@H](C3C=CC(=O)O3)CCC12O (stereo partly specified)	Jurkat NFkB inh 94.3 (no result: H9c2 TAG inh, Lipid droplet) | Jurkat NFkB conf 78.6
CC(C)(C)n1cc(C(=O)c2ccc3ccccc3c2O)cn1	none | Jurkat NFkB conf inactive | 697 NFkB conf inactive
C[C@]12CC[C@H]3[C@@H](CC[C@]4(O)C[C@@H](O)CC[C@]34C=O)[C@@]1(O)CC[C@@H]2C1=CC(=O)OC1	Jurkat NFkB inh 98.3 (no result: Lipid droplet) | Jurkat NFkB conf 86.3
Oc1ccc2c3c1OC1c4[nH]c5ccccc5c4C[C@@]4(O)C(C2)N(CC2CC2)CC[C@]314 (stereo partly specified)	none (no result: H9c2 TAG inh, Lipid droplet)
CC1=CC(=C2C(=O)NC(=S)NC2=O)C=C(C(F)(F)F)N1CCc1ccccc1	Jurkat NFkB inh 50.0 (no result: iPSC survival up, Gli-Sufu block, H9c2 TAG inh) | Jurkat NFkB conf inactive
Cc1ccccc1-n1c(-c2ccoc2)nc2ccccc2c1=O	none
Cn1nc(-c2ccc(OCC(=O)N3CCN(Cc4ccccc4)CC3)cc2)c2ccccc2c1=O	none (no result: H9c2 TAG inh)
COC(=O)C1=C(c2ccc(S(C)(=O)=O)cc2)C[C@@H]2CC[C@H]1N2C(=O)N1CCC(C)CC1	none (no result: Lipid droplet)
CCC(=O)N1N=C2C3CCN(CC3)C2C1c1ccc(C)cc1 (stereo unspecified)	none
COc1cc2c(c(OC)c1OC)-c1ccc(O)cc1[C@@H](NC(C)=O)CC2	Jurkat NFkB inh 77.2 (no result: H9c2 TAG inh, Lipid droplet) | Jurkat NFkB conf 64.1 | 697 NFkB conf inactive
O=C1/C(=C/c2ccccc2)C[C@@]2(O)[C@H]3Cc4ccc(O)c5c4[C@@]2(CCN3CC2CC2)C1O5 (stereo partly specified)	Jurkat NFkB inh 84.5, 697 NFkB inh 54.6 (no result: H9c2 TAG inh, Lipid droplet) | Jurkat NFkB conf inactive | 697 NFkB conf 49.5
C=C[C@@H]1C[C@@]1(C)[C@@H](NP(=O)(c1ccccc1)c1ccccc1)c1ccccc1	none
C[n+]1c(-c2ccccc2)c2cc(N)ccc2c2ccc(N)cc21	Jurkat NFkB inh 66.5, 697 NFkB inh 57.7 | Jurkat NFkB conf 61.9 | 697 NFkB conf 54.5
CCc1cc2c(s1)NC(=O)CN=C2c1cccs1	none (no result: Lipid droplet)
C[C@]12CCC3C(CC[C@H]4C[C@@H](O)CC[C@]34C)C1C/C(=N/O)[C@@H]2O (stereo partly specified)	none (no result: Lipid droplet)
CCN(CC)P(=O)(c1n(CC)cc[n+]1CC)N(CC)CC	none
CC(C)(O)/C=C/C(=O)[C@](C)(O)C1[C@H](O)C[C@@]2(C)C3CC=C4C(C[C@H](O)[C@@H](O)C4(C)C)[C@]3(C)C(=O)C[C@]12C (stereo partly specified)	Jurkat NFkB inh 62.4, Gli-Sufu block 72.4, 697 NFkB inh 41.4 (no result: Lipid droplet) | Jurkat NFkB conf inactive | 697 NFkB conf 50.2
